Experimental data: ChEMBL document CHEMBL5712908, “A genome-wide RNAi screen reveals essential therapeutic targets of breast cancer stem cells” (2019)
Activity calls are given as the source filed them. The calls are words filed in the database; no cut-off is given here.

Columns and labels:
SUM-159-PT [1] = assay: Synergistic apoptosis in human SUM159 cell expressing ALDH at 500 nM incubated for 72 hrs in presence of salinomycin by ALDEFLUOR/YO-PRO-3/ Hoechst 33342 staining based high content imaging microscopic analysis; format: functional
Summary of the method: (§1)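 SUM159 cells seeded at 3,000 cells/well in collagen-coated 96-well plates. Drug added at 6, 24 and 48 h post-seeding. Cisplatin served as positive control and 0.1% v/v DMSO as vehicle control. At 72 h post-seeding, cells were stained with ALDEFLUOR, YO-PRO-3 (1/4,000) and Hoechst 33342 (10 μg/ml) in ALDEFLUOR buffer for 30 min at 37°C, then imaged on ice by high-content microscopy, 9 fields/well. DEAB set the ALDHbr gate. YO-PRO-3⁺ fraction per subpopulation was gated against untreated cells.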

Breast cancer cell line [2] = assay: Synergistic antitumor activity against human CRCM434 negative breast cancer cells xenografted in NSG mouse model of PDX assessed as reduction metastasis formation in lung at 50 mg/kg, ip 5 out of 7 for 2 weeks cotreated with salinomycin; format: functional, organism-based
Summary of the method: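 Luciferase-expressing PDX cells sorted H2Kd⁻ and viable, 100,000 in 100 μl PBS injected in NSG tail vein. From the next day, salinomycin 3 mg/kg i.p. daily and/or JQ1 50 mg/kg i.p. 5 of 7 days for 2 weeks. Lungs and liver imaged by bioluminescence after i.p. luciferin 30 mg/kg; normalised photon flux; 10 mice/group; Wilcoxon test.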

SUM-159-PT [3] = assay: Anticancer activity against human SUM159 cells expressing BFP assessed as reduction in ALDHbr cell at 5 to 500 nM by LSR2 cytometer analysis; format: functional, cell-based; conditions: dose 5-500 nM
SUM-159-PT [4] = assay: Induction of apoptosis in human SUM159 cells expressing ALDH upto 100 uM incubated for 72 hrs by ALDEFLUOR/YO-PRO-3/ Hoechst 33342 staining based high content imaging microscopic analysis; format: functional, cell-based
Summary of the method: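 SUM159 at 3,000 cells/well on collagen plates, dosed at 6, 24 and 48 h post-seeding; 0.1% DMSO negative control, cisplatin positive control. At 72 h stained 30 min at 37°C with ALDEFLUOR, YO-PRO-3 and Hoechst 33342, then imaged ice-cold. YO-PRO-3-positive nuclei (above untreated signal) counted over total cells, per ALDHbr/ALDH- subpopulation; n = 6.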

SUM149PT = assay: Anticancer activity against human SUM149 cells assessed as ALDHbr cells at 10 uM by LSR2 cytometer (reference value: 4.8%); format: functional
Breast cancer cell line [5] = assay: Antitumor activity against human CRCM494 negative breast cancer cells orthotopically xenografted in NSG mouse model of PDX assessed as reduction ALDHbr cells at 50 mg/kg, ip 5 out of 7 for 2 weeks by LSR2 cytometer analysis; format: functional, organism-based
Summary of the method: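 Chemo-naïve triple-negative PDX cells injected at 100,000 per fat pad, two fat pads per NSG mouse. At ~80 mm³ tumours, mice received i.p. 3 mg/kg daily for 14 days or 50 mg/kg 5 of 7 days for 2 weeks; placebo was DMSO/HPCD 10% (1:9). Five mice (10 tumours) per group. Tumour growth monitored; after 2 weeks tumours dissociated, mouse cells excluded via anti-H2Kd, ALDHbr measured by ALDEFLUOR flow cytometry and normalised to vehicle.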

SUM-159-PT [6] = assay: Anticancer activity against human SUM159 cells assessed as decrease in secondary tumor sphere formation incubated for 72 hrs by Extreme limiting dilution analysis; format: functional, cell-based
Summary of the method: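 Cells drug-treated in adherent culture for 72 h, then plated as single cells in ultra-low attachment 96-well plates in serum-free mammary epithelium basal medium. Plating at 25/10/5/3/2/1 cells per well, 18–36 wells per condition. Wells with ≥1 sphere after 10 days scored positive. Secondary spheres were made by dissociating primary spheres. Frequency by ELDA; n = 4; pairwise chi-square test.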

SUM-159-PT [7] = assay: Synergistic anticancer activity against human SUM159 cells assessed as decrease in docetaxel induced primary tumor sphere formation at 62 nM incubated for 72 hrs in presence of salinomycin by Extreme limiting dilution analysis; format: functional, cell-based
Summary of the method: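 72 h adherent pretreatment (Sal/JQ1 62 nM/62 nM; docetaxel added at 2 nM where used), then single cells plated in ultra-low attachment 96-well plates in serum-free mammary epithelium basal medium at 25/10/5/3/2/1 cells/well (18–36 wells/condition). Wells with ≥1 sphere after 10 days scored positive; sphere-forming frequency by ELDA. Secondary spheres from dissociated primary spheres. n = 4; pairwise chi-square.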

Breast cancer cell line [8] = assay: Synergistic antitumor activity against human reimplanted CRCM494 negative breast cancer cells orthotopically xenografted in NSG mouse model of PDX assessed as reduction tumor volume at 50 mg/kg, ip 5 out of 7 for 2 weeks cotreated with salinomycin by limiting dilation analysis; format: functional, organism-based
SUM-159-PT [9] = assay: Synergistic apoptosis in human SUM159 cells expressing ALDHbr at 500 nM incubated for 72 hrs in presence of salinomycin by ALDEFLUOR/YO-PRO-3/ Hoechst 33342 staining based high content imaging microscopic analysis; format: functional, cell-based; summary of the method: as §1
SUM-159-PT [10] = assay: Anticancer activity against human SUM159 cells assessed as effect on RFP+/BFP+ cell ratio upto 100 uM after 72 hrs by ALDEFLUOR staining based flow cytometric analysis; format: functional
Breast cancer cell line [11] = assay: Antitumor activity against human reimplanted CRCM434 negative breast cancer cells orthotopically xenografted in NSG mouse model of PDX assessed as reduction tumor volume at 50 mg/kg, ip 5 out of 7 for 2 weeks by limiting dilation analysis; format: functional, organism-based
Summary of the method: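 After 2 weeks of i.p. treatment (3 mg/kg daily or 50 mg/kg 5 of 7 days), dissociated PDX tumour cells reimplanted into secondary NSG mice at 50, 500 or 5,000 cells. A mouse counted as tumour-bearing once a tumour reached 10 mm. bCSC frequency per 10,000 cells estimated by ELDA; pairwise chi-square test.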

Breast cancer cell line [12] = assay: Synergistic apoptosis activity in patient-derived breast cancer cells orthotopically xenografted in NSG mouse model of PDX assessed as increase in cleaved caspase-3 at 50 mg/kg, ip 5 out of 7 for 2 weeks cotreated with salinomycin by Immunostaining analysis; format: functional, organism-based; conditions: Homo sapiens
Summary of the method: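 Paraffin sections of treated PDX tumours deparaffinised and subjected to antigen retrieval in citrate buffer pH 6. Peroxidase staining with ready-to-use Ki67 or cleaved caspase-3 antibody, DAB substrate, haematoxylin counterstain. Proportion of positive cells quantified; n = 3; t-test.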

SUM-159-PT [13] = assay: Synergistic anticancer activity against human SUM159 cells expressing BFP assessed as reduction in ALDHbr cell at 5 to 500 nM in presence of salinomycin by LSR2 cytometer analysis; format: functional, cell-based; conditions: dose 5-500 nM
Breast cancer cell line [14] = assay: Synergistic antitumor activity against human CRCM404 negative breast cancer cells orthotopically xenografted in NSG mouse model of PDX assessed as reduction in tumor volume at 50 mg/kg, ip 5 out of 7 for 2 weeks cotreated with salinomycin; format: functional, organism-based
Summary of the method: (§2)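 Orthotopic PDX in NSG mice, 100,000 cells per fat pad, two pads per mouse; treatment from ~80 mm³ tumours with salinomycin i.p. 3 mg/kg daily 14 days, JQ1 i.p. 50 mg/kg 5 of 7 days for 2 weeks, or combination, against placebo DMSO/HPCD 10% (1:9). Tumour growth monitored; n = 10 tumours per group.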

Breast cancer cell line [15] = assay: Synergistic antitumor activity against human CRCM434 negative breast cancer cells orthotopically xenografted in NSG mouse model of PDX assessed as reduction in tumor volume at 50 mg/kg, ip 5 out of 7 for 2 weeks cotreated with salinomycin; format: functional, organism-based; summary of the method: as §2

Cc1sc2c(c1C)C(c1ccc(Cl)cc1)=N[C@@H](CC(=O)OC(C)(C)C)c1nnc(C)n1-2
Activity (SUM-159-PT [1]): Active | Activity (Breast cancer cell line [2]): Active | Activity (SUM-159-PT [3]): Active | Activity (SUM-159-PT [4]): Active | Activity (SUM149PT): 5.1% | Activity (Breast cancer cell line [5]): Active | Activity (SUM-159-PT [6]): Active | Activity (SUM-159-PT [7]): Active | Activity (Breast cancer cell line [8]): Active | Activity (SUM-159-PT [9]): Active | Activity (SUM-159-PT [10]): inactive | Activity (Breast cancer cell line [11]): Active | Activity (Breast cancer cell line [12]): inactive | Activity (SUM-159-PT [13]): Active | Activity (Breast cancer cell line [14]): Active | Activity (Breast cancer cell line [15]): Active
